# What was measured:
# Rattus norvegicus [1] = species on record: Rattus norvegicus; experiment: animal or person; assay type: functional; conditions: Uterus, 72 h, route oral
# Rattus norvegicus [2] = experiment: Uterotropic activity in rat assessed as stimulation of estrone-induced uterine weight at 1 mg/kg, po QD after 3 days; assay type: functional; conditions: Uterus, 72 h
# Estrogen receptor beta = Estrogen receptor beta (Homo sapiens, UniProt Q92731); experiment: Inhibition of fluormone ES2 binding to estrogen receptor beta after 1 hr by fluorescence polarization assay
# Sequence of Estrogen receptor beta (Q92731 whole entry): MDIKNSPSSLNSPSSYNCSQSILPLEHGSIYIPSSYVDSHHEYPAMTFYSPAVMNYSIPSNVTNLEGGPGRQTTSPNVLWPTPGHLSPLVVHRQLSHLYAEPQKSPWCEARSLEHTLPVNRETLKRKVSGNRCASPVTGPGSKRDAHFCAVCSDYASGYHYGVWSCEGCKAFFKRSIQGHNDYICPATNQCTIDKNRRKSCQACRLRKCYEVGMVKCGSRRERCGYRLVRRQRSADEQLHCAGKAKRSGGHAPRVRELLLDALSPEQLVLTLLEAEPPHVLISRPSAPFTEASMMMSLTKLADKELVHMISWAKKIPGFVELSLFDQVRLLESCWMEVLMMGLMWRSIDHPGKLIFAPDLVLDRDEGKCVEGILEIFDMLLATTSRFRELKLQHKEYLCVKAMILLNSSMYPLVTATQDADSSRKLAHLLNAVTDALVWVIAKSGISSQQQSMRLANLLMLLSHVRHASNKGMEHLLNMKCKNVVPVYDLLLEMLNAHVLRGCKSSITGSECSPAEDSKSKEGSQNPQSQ
# Estrogen receptor [3] = biological target: T1, Estrogen receptor (Homo sapiens, UniProt P03372); experiment: Antagonist activity at estrogen receptor in human Ishikawa cells assessed as 17-beta-estradiol-induced alkaline phosphatase activity after 3 days by chemiluminescence assay; assay type: functional, cell-based
# T1 sequence (P03372 whole entry): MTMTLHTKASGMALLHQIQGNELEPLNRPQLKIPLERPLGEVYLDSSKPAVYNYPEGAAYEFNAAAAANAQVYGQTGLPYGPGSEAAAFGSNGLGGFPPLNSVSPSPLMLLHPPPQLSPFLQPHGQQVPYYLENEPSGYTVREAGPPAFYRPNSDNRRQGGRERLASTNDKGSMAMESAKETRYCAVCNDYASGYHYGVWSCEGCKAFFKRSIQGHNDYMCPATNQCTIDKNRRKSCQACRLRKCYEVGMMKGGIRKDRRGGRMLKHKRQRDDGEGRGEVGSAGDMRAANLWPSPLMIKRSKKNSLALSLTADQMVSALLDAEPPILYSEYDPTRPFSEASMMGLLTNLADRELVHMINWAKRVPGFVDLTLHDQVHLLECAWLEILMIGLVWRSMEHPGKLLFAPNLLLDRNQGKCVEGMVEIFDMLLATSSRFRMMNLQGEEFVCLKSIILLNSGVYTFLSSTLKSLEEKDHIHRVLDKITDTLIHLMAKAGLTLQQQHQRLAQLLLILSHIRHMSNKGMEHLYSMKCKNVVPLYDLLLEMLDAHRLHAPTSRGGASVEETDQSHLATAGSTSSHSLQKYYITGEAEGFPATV
# Estrogen receptor [4] = biological target: T1, Estrogen receptor; experiment: Displacement of radiolabeled estrogen from estrogen receptor alpha by scintillation counting
# [5] = AUC in rat at 10 mg/kg, po administered as single dose by LC-MS/MS analysis; assay type: ADME, organism-based; parameters: dose 10 mg/kg, route oral; conditions: plasma
# Summary of the method: (§1)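 Single-dose rat pharmacokinetics. IV dosing at 1-3 mg/kg as a solution in 10% β-cyclodextrin; oral gavage at 10 mg/kg as a uniform suspension in 0.5% methylcellulose. Blood (0.5 mL) collected into heparinized tubes by orbital sinus puncture after dosing. Plasma extracted into acetonitrile with an internal standard and analysed by LC-MS-MS against standards to obtain PK parameters.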
# [6] = Oral bioavailability in rat at 10 mg/kg administered as single dose by LC-MS/MS analysis; assay type: ADME, organism-based; conditions: in vivo
# Summary of the method: as §1
# [7] = Tmax in rat at 10 mg/kg, po administered as single dose by LC-MS/MS analysis; assay type: ADME, organism-based; parameters: dose 10 mg/kg, route oral; conditions: in vivo
# Summary of the method: as §1
# [8] = Half life in rat at 10 mg/kg, po administered as single dose by LC-MS/MS analysis; assay type: ADME, organism-based; parameters: dose 10 mg/kg, route oral; conditions: in vivo
# Summary of the method: as §1
# [9] = Cmax in rats after 10 mg/kg oral dose; assay type: ADME, organism-based; parameters: dose 10 mg/kg, route oral; conditions: rat, in vivo
# Summary of the method: as §1
Compound,inhibition in vivo at 1 mg/kg (Rattus norvegicus [1]) [%],stimulation at 1 mg/kg (Rattus norvegicus [2]) [%],IC50 (Estrogen receptor beta) [nM],IC50 (Estrogen receptor [3]) [nM],IC50 (Estrogen receptor [4]) [nM],AUC [5] [ng·h/mL],bioavailability [6] [%],Tmax [7] [h],half-life [8] [h],Cmax [9] [ng/mL]
CN(C)CCOc1ccc([C@@H]2Oc3ccccc3C3=C2c2ccc(O)cc2OCC3)cc1,18,70,23,–,–,–,–,–,–,–
CCN(CC)CCOc1ccc([C@@H]2Oc3ccccc3C3=C2c2ccc(O)cc2OCC3)cc1,30,100,28,133,9,–,–,–,–,–
O=C(O)CCOc1ccc([C@H]2Oc3cc(O)ccc3C3=C2c2ccc(O)cc2OCC3)cc1,0,–,250,> 10000,120,–,–,–,–,–
Oc1ccc2c(c1)OCCC1=C2[C@@H](c2ccc(OCCN3CCCCCC3)cc2)Oc2ccccc21,110,–,125,293,11,–,–,–,–,–
Oc1ccc2c(c1)OCCC1=C2[C@@H](c2ccc(OCCN3CCCCCC3)cc2)Oc2cc(F)ccc21,22,–,66,81,3.3,–,–,–,–,–
CN(C)CCOc1ccc([C@H]2Oc3cc(O)ccc3C3=C2c2ccc(O)cc2OCC3)cc1,25,–,23,61,3.3,–,–,–,–,–
CCN(CC)CCOc1ccc([C@H]2Oc3ccccc3C3=C2c2ccc(O)cc2OCC3)cc1,80,–,108,113,5,–,–,–,–,–
CN1CCN(CCOc2ccc([C@H]3Oc4cc(O)ccc4C4=C3c3ccc(O)cc3OCC4)cc2)CC1,30,–,86,90,8.7,–,–,–,–,–
Oc1ccc2c(c1)OCCC1=C2[C@@H](c2ccc(OCCN3CCCCC3)cc2)Oc2ccccc21,130,–,99,76,5.8,–,–,–,–,–
O=C1CCC(=O)N1CCCOc1ccc([C@H]2Oc3cc(O)ccc3C3=C2c2ccc(O)cc2OCC3)cc1,0,–,12.7,> 10000,2.63,–,–,–,–,–
O=C1CCC(=O)N1CCOc1ccc([C@H]2Oc3cc(O)ccc3C3=C2c2ccc(O)cc2OCC3)cc1,0,–,0.64,> 10000,4.8,–,–,–,–,–
Oc1ccc2c(c1)O[C@H](c1ccc(OCCN3CCSCC3)cc1)C1=C2CCOc2cc(O)ccc21,85,–,27,87,1.2,1530,9,4.8,5.28,89
Oc1ccc2c(c1)OCCC1=C2[C@H](c2ccc(OCCN3CCCCC3)cc2)Oc2ccccc21,20,–,24,150,4.2,–,–,–,–,–
Oc1ccc2c(c1)O[C@H](c1ccc(OCCCN3CCCCC3)cc1)C1=C2CCOc2cc(O)ccc21,23,–,31,420,22,–,–,–,–,–
OCCOc1ccc(C2Oc3cc(O)ccc3C3=C2c2ccc(O)cc2OCC3)cc1 (stereo not drawn),0,–,11,> 10000,310,–,–,–,–,–
OCCCOc1ccc(C2Oc3cc(O)ccc3C3=C2c2ccc(O)cc2OCC3)cc1 (stereo not drawn),0,–,44,> 10000,326,–,–,–,–,–
Oc1ccc2c(c1)O[C@@H](c1cccc(OCCN3CCCCC3)c1)C1=C2CCOc2cc(O)ccc21,0,–,200,> 10000,190,–,–,–,–,–

# — ChEMBL document CHEMBL1153760, “Identification and structure-activity relationships of chromene-derived selective estrogen receptor modulators for treatment of postmenopausal symptoms” (J Med Chem, 2009)
